ChEMBL document CHEMBL1157042, “Triazole incorporated thiazoles as a new class of anticonvulsants: design, synthesis and in vivo screening” (Eur J Med Chem, 2010)
Activity calls are given as the source filed them.

How the values were obtained:
[1] = system: Mus musculus; assay: Anticonvulsant activity in Swiss albino mouse assessed as inhibition of PTZ-induced motor impairment at 300 mg/kg, ip after 0.5 hrs; type: functional, organism-based; set-up: dose 300 mg/kg
Procedure, shortened: (§1)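 Albino mice of either sex (25–30 g), 6 per group. Test compound was given i.p. in polyethylene glycol at 30, 100 or 300 mg/kg, and subcutaneous pentylenetetrazole challenge followed 0.5 h or 4.0 h later. Activity was scored as protection in half or more of the mice.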

[2] = system: Mus musculus; assay: Anticonvulsant activity in ip dosed Swiss albino mouse assessed as inhibition of maximum electric shock-induced motor impairment after 4 hrs; type: functional; conditions: read-out: MED
[3] = system: Mus musculus; assay: Anticonvulsant activity in Swiss albino mouse assessed as inhibition of PTZ-induced motor impairment at 300 mg/kg, ip after 4 hrs; type: functional, organism-based; set-up: dose 300 mg/kg; procedure, shortened: as §1
[4] = Neurotoxicity in ip dosed Swiss albino mouse after 4 hrs; type: toxicity, organism-based; conditions: in vivo
Procedure, shortened: (§2)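 Albino mice of either sex (25–30 g), 6 per group, received i.p. doses of 30, 100 and 300 mg/kg in polyethylene glycol. Trained mice were tested on the rotorod at 0.5 h and 4.0 h. Neurotoxicity was failure to keep balance on the rod for at least 1 min in each trial. The value recorded is the minimum dose affecting half or more of the mice.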

[5] = system: Mus musculus; assay: Neurotoxicity in Swiss albino mouse at 300 mg/kg, ip after 0.5 hrs; type: toxicity, organism-based; set-up: dose 300 mg/kg, route intraperitoneal; conditions: in vivo
[6] = system: Mus musculus; assay: Anticonvulsant activity in ip dosed Swiss albino mouse assessed as inhibition of PTZ-induced motor impairment; type: functional
[7] = system: Mus musculus; assay: Anticonvulsant activity in ip dosed Swiss albino mouse assessed as inhibition of PTZ-induced motor impairment after 4 hrs; type: functional; conditions: read-out: MED
Procedure, shortened: (§3)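 Albino mice of either sex (25–30 g), 6 per group, dosed i.p. in polyethylene glycol at 30, 100 or 300 mg/kg. Subcutaneous pentylenetetrazole was given at 0.5 h or 4.0 h, and mice were watched for 30 min. Protection meant no threshold seizure (single clonic spasm episode of at least 5 s). The value is the minimum dose protecting half or more.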

[8] = system: Mus musculus; assay: Anticonvulsant activity in Swiss albino mouse assessed as inhibition of maximum electric shock-induced motor impairment at 300 mg/kg, ip after 4 hrs; type: functional, organism-based; set-up: dose 300 mg/kg
Procedure, shortened: (§4)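 Albino mice of either sex (25–30 g), 6 per group, given drug i.p. in polyethylene glycol at 30, 100 and 300 mg/kg. Maximal electroshock was applied at 0.5 h and 4.0 h. Protection meant abolition of hind limb tonic extension.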

[9] = system: Mus musculus; assay: Anticonvulsant activity in ip dosed Swiss albino mouse assessed as inhibition of maximum electric shock-induced motor impairment after 0.5 hrs; type: functional; conditions: read-out: MED
[10] = Neurotoxicity in ip dosed Swiss albino mouse after 0.5 hrs; type: toxicity, organism-based; conditions: in vivo; procedure, shortened: as §2
[11] = system: Mus musculus; assay: Anticonvulsant activity in ip dosed Swiss albino mouse assessed as inhibition of PTZ-induced motor impairment after 0.5 hrs; type: functional; conditions: read-out: MED; procedure, shortened: as §3
[12] = system: Mus musculus; assay: Neurotoxicity in Swiss albino mouse at 300 mg/kg, ip after 4 hrs; type: toxicity, organism-based; set-up: dose 300 mg/kg, route intraperitoneal; conditions: in vivo
[13] = system: Mus musculus; assay: Anticonvulsant activity in ip dosed Swiss albino mouse assessed as inhibition of maximum electric shock-induced motor impairment; type: functional
[14] = system: Mus musculus; assay: Anticonvulsant activity in Swiss albino mouse assessed as inhibition of maximum electric shock-induced motor impairment at 300 mg/kg, ip after 0.5 hrs; type: functional, organism-based; set-up: dose 300 mg/kg; procedure, shortened: as §4
[15] = system: Mus musculus; assay: Anticonvulsant activity in po dosed Swiss albino mouse assessed as inhibition of maximum electric shock-induced motor impairment after 2 hrs; type: functional
Procedure, shortened: (§5)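 Phase IV: same procedure as i.p. phase II (MES protection, or rotorod failure for at least 1 min per trial), but drugs were given orally. Groups of 10 albino mice got a dose range yielding at least three points within 10–90% effect. ED50 or TD50 was read at the indicated time via Litchfield–Wilcoxon.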

[16] = system: Mus musculus; assay: Sedative-hypnotic activity in ip dosed Swiss albino mouse after 24 hrs; type: organism-based; conditions: in vivo
[17] = Toxicity in ip dosed Swiss albino mouse after 24 hrs; type: organism-based; conditions: in vivo
Procedure, shortened: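 Albino mice of either sex (25–30 g), in groups of 10, received a range of i.p. doses in polyethylene glycol until at least three points fell within 10–90% effect. Mortality was scored 24 h after injection.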

[18] = Neurotoxicity in ip dosed Swiss albino mouse; type: toxicity, organism-based; conditions: in vivo
[19] = Neurotoxicity in po dosed Swiss albino mouse after 2 hrs; type: toxicity, organism-based; conditions: in vivo; procedure, shortened: as §5
[20] = organism: Mus musculus; assay: Protective index, ratio of TD50 for neurotoxicity in Swiss albino mouse to ED50 for inhibition of maximal electroshock-induced seizures Swiss albino mouse; type: functional
[21] = organism: Mus musculus; assay: Ratio of HD50 for hypnotic activity in Swiss albino mouse to ED50 for inhibition of maximal electroshock-induced seizures Swiss albino mouse; type: functional
Procedure, shortened: (§6)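 Ratio of HD50 to i.p. ED50 (scPTZ or MES). HD50, in mg/kg, came from loss of righting reflex in i.p.-dosed albino mice, with a dose range analysed as for phase II ED50.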

[22] = organism: Mus musculus; assay: Protective index, ratio of TD50 for neurotoxicity in Swiss albino mouse to ED50 for inhibition of PTZ-induced motor impairment Swiss albino mouse; type: functional
[23] = system: Mus musculus; assay: Protective index, ratio of TD50 for neurotoxicity in po dosed Swiss albino mouse to ED50 for inhibition of maximal electroshock-induced seizures po dosed Swiss albino mouse; type: functional
[24] = organism: Mus musculus; assay: Ratio of HD50 for hypnotic activity in Swiss albino mouse to ED50 for inhibition of PTZ-induced motor impairment Swiss albino mouse; type: functional; procedure, shortened: as §6

SMILES	inhibition [1]	minimal effective dose [2] [mg/kg]	inhibition [3]	MTD at 4 h [4] [mg/kg]	Activity [5]	minimal effective dose [7] [mg/kg]	minimal effective dose [9] [mg/kg]	MTD at 0.5 h [10] [mg/kg]	minimal effective dose [11] [mg/kg]	Activity [12]	further results
S=c1[nH]nc(Nc2nc(-c3ccc(Br)cc3)cs2)n1-c1ccccc1	inactive	300	inactive	300	Non-toxic	–	–	–	–	–	–
CCCC(CCC)C(=O)[O-].[Na+] [VALPROATE SODIUM]	–	–	–	–	–	–	–	–	–	–	ED50 [6]: 149 mg/kg
S=c1[nH]nc(Nc2nc(-c3ccccc3)cs2)n1-c1ccccc1	inactive	–	–	300	Non-toxic	300	300	–	–	–	inhibition [8]: inactive
Cc1ccc(-n2c(Nc3nc(-c4ccc([N+](=O)[O-])cc4)cs3)n[nH]c2=S)cc1	–	300	inactive	100	–	–	100	100	300	–	–
COc1ccccc1-n1c(Nc2nc(-c3ccccc3)cs2)n[nH]c1=S	inactive	300	inactive	–	Non-toxic	–	100	–	–	Non-toxic	–
Cc1ccc(-n2c(Nc3nc(-c4ccc(Br)cc4)cs3)n[nH]c2=S)cc1	–	300	–	100	Non-toxic	300	100	–	300	–	–
CCC1(c2ccccc2)C(=O)NC(=O)NC1=O [PHENOBARBITAL]	–	30	–	300	–	–	100	100	–	–	ED50 [6]: 13.2 mg/kg; ED50 [13]: 21.8 mg/kg
S=c1[nH]nc(Nc2nc(-c3ccc(Cl)cc3)cs2)n1-c1ccccc1	inactive	300	inactive	–	Non-toxic	–	–	–	–	Non-toxic	inhibition [14]: inactive
O=C1NC(=O)C(c2ccccc2)(c2ccccc2)N1 [PHENYTOIN]	inactive	30	inactive	100	–	–	30	100	–	–	ED50 [15]: 9.16 mg/kg; ED50 [6]: > 300 mg/kg; HD50 [16]: 182 mg/kg; LD50 at 24 h [17]: 224 mg/kg
Cc1ccccc1-n1c(Nc2nc(-c3ccccc3)cs2)n[nH]c1=S	inactive	–	inactive	300	Non-toxic	–	100	–	–	–	inhibition [8]: inactive
COc1ccccc1-n1c(Nc2nc(-c3ccc(Cl)cc3)cs2)n[nH]c1=S	–	100	inactive	–	–	–	100	300	100	Non-toxic	–
Cc1ccccc1-n1c(Nc2nc(-c3ccc(Br)cc3)cs2)n[nH]c1=S	–	30	–	–	Non-toxic	300	30	–	100	Non-toxic	ED50 [15]: 49.9 mg/kg; ED50 [6]: 81.6 mg/kg; TD50 [18]: 684 mg/kg; TD50 at 2 h [19]: 884 mg/kg; Ratio TD50/ED50 [20]: 51; Ratio [21]: 47.16; ED50 [13]: 13.4 mg/kg; Ratio TD50/ED50 [22]: 8.3; Ratio TD50/ED50 [23]: 17.7; Ratio [24]: 7.74; HD50 [16]: 632 mg/kg; LD50 at 24 h [17]: 834 mg/kg
COc1ccc(-n2c(Nc3nc(-c4ccccc4)cs3)n[nH]c2=S)cc1	inactive	100	–	–	Non-toxic	300	100	–	–	Non-toxic	–
Cc1ccccc1-n1c(Nc2nc(-c3ccc([N+](=O)[O-])cc3)cs2)n[nH]c1=S	–	100	–	100	–	300	100	300	100	–	–
COc1ccc(-n2c(Nc3nc(-c4ccc(Cl)cc4)cs3)n[nH]c2=S)cc1	–	100	inactive	–	Non-toxic	–	30	–	300	Non-toxic	ED50 [15]: 54.8 mg/kg; ED50 [6]: 179 mg/kg; TD50 [18]: 439 mg/kg; TD50 at 2 h [19]: 735 mg/kg; Ratio TD50/ED50 [20]: 18.3; Ratio [21]: 36.27; ED50 [13]: 23.9 mg/kg; Ratio TD50/ED50 [22]: 2.4; Ratio TD50/ED50 [23]: 13.4; Ratio [24]: 4.85; HD50 [16]: 867 mg/kg; LD50 at 24 h [17]: 946 mg/kg
O=[N+]([O-])c1ccc(-c2csc(Nc3n[nH]c(=S)n3-c3ccccc3)n2)cc1	inactive	300	inactive	300	–	–	–	300	–	–	inhibition [14]: inactive
COc1ccccc1-n1c(Nc2nc(-c3ccc(Br)cc3)cs2)n[nH]c1=S	inactive	300	inactive	300	–	–	300	100	–	–	–
Cc1ccc(-n2c(Nc3nc(-c4ccc(Cl)cc4)cs3)n[nH]c2=S)cc1	inactive	300	inactive	300	Non-toxic	–	300	–	–	–	–
COc1ccc(-n2c(Nc3nc(-c4ccc([N+](=O)[O-])cc4)cs3)n[nH]c2=S)cc1	inactive	300	–	300	Non-toxic	300	100	–	–	–	–
CCC1(C)CC(=O)NC1=O (centres undefined) [ETHOSUXIMIDE]	inactive	–	–	–	Non-toxic	300	–	–	100	Non-toxic	inhibition [8]: inactive; inhibition [14]: inactive
COc1ccccc1-n1c(Nc2nc(-c3ccc([N+](=O)[O-])cc3)cs2)n[nH]c1=S	inactive	100	inactive	300	–	–	100	100	–	–	–
Cc1ccc(-n2c(Nc3nc(-c4ccccc4)cs3)n[nH]c2=S)cc1	–	300	inactive	–	Non-toxic	–	–	–	300	Non-toxic	inhibition [14]: inactive
COc1ccc(-n2c(Nc3nc(-c4ccc(Br)cc4)cs3)n[nH]c2=S)cc1	inactive	300	inactive	–	Non-toxic	–	300	–	–	Non-toxic	–
Cc1ccccc1-n1c(Nc2nc(-c3ccc(Cl)cc3)cs2)n[nH]c1=S	inactive	–	–	300	–	300	100	300	–	–	inhibition [8]: inactive
NC(=O)N1c2ccccc2C=Cc2ccccc21 [CARBAMAZEPINE]	–	–	–	–	–	–	–	–	–	–	ED50 [6]: > 100 mg/kg; ED50 [13]: 8.8 mg/kg
